Calls of active or inactive are those of the source. No cut-off for these calls is given here.
Columns and labels:
[1] = test system: Mus musculus; experiment: Impairment of contextual memory in C57BL/6J mouse at 30 mg/kg, ip; assay type: functional, organism-based; parameters: dose 30 mg/kg
In short: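 Male C57Bl/6 mice aged 7–12 weeks, given an ip injection in 0.9% saline containing 2.5% encapsin, 20 min before training. Training was 4 min in the chamber, then three 33 s tones (85 dB, 2.9 kHz), each ending in a 0.75 mA shock for 3 s, 1 min apart. Twenty-four hours later, freezing was scored during a 4 min context test without shock.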

[2] = test system: Mus musculus; experiment: Effect on spontaneous locomotor activity in C57BL/6J mouse at 30 mg/kg, ip by automated assessment; assay type: functional; details: route intraperitoneal
In short: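 Male C57Bl/6 mice given 30 mg/kg ip, compared with vehicle-injected mice. Spontaneous locomotor activity was recorded automatically over a 40 min observation period after injection.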

[3] = biological target: T1, GABA-A receptor; alpha-1/beta-3/gamma-2 (Homo sapiens, UniProt P14867+P18507+P28472); experiment: Binding affinity to GABAA alpha-1-beta-3-gamma-2 receptor; assay type: protein-complex assay
T1 sequence (P14867 whole entry): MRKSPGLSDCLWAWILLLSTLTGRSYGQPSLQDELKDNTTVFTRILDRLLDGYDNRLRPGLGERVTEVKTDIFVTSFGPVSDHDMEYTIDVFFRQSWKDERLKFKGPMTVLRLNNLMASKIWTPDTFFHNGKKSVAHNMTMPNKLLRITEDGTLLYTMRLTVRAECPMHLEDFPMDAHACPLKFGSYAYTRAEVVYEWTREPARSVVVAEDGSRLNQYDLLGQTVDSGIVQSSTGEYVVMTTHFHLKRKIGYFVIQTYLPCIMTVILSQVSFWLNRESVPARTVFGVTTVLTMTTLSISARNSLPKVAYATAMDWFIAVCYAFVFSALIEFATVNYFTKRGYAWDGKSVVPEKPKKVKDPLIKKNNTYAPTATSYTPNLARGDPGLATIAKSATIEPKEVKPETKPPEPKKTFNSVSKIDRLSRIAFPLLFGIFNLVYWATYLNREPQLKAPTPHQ
T1 sequence (P18507 whole entry): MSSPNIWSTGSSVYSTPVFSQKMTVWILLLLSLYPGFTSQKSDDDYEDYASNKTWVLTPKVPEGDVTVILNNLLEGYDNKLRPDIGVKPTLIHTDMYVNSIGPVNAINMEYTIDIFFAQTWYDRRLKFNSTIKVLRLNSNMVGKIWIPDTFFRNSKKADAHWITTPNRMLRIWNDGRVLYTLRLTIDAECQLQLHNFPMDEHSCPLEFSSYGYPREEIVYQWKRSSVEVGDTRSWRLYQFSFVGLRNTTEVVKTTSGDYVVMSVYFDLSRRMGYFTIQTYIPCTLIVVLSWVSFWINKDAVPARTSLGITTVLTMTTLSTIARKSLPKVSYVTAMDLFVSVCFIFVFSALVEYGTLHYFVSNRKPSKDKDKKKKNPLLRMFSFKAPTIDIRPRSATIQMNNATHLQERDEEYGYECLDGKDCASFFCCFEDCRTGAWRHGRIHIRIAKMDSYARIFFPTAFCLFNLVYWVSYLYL
T1 sequence (P28472 whole entry): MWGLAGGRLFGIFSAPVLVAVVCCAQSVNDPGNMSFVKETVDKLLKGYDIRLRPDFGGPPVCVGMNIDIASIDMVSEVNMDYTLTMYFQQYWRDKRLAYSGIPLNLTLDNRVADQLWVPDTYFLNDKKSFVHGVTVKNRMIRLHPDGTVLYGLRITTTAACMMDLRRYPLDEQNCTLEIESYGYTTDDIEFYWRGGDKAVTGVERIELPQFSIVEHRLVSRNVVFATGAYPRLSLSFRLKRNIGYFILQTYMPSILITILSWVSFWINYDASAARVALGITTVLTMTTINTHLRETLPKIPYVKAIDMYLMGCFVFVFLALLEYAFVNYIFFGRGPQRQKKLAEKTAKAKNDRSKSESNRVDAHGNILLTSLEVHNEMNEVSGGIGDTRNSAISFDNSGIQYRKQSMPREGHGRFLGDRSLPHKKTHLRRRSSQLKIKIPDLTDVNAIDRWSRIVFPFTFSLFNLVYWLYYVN

[4] = biological target: T2, GABA-A receptor; alpha-2/beta-3/gamma-2 (Homo sapiens, UniProt P18507+P28472+P47869); experiment: Binding affinity to GABAA alpha-2-beta-3-gamma-2 receptor
T2 sequence (P18507 whole entry): T1 sequence (P18507 whole entry)
T2 sequence (P28472 whole entry): T1 sequence (P28472 whole entry)
T2 sequence (P47869 whole entry): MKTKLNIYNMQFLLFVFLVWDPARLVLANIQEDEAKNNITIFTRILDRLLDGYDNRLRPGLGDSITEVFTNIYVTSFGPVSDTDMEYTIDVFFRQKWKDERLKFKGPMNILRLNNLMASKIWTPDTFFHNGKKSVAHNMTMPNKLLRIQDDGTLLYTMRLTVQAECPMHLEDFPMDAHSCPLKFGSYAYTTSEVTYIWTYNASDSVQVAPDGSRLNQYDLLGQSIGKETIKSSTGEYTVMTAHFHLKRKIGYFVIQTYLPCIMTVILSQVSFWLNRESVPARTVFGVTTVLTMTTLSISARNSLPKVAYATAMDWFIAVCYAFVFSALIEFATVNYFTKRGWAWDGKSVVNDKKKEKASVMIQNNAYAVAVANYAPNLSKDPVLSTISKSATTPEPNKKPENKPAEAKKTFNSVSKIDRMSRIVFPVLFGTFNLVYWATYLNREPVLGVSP

[5] = biological target: T3, GABA-A receptor; alpha-6/beta-3/gamma-2 (Homo sapiens, UniProt P18507+P28472+Q16445); experiment: Binding affinity to GABAA alpha-6-beta-3-gamma-2 receptor; assay type: protein-complex assay
[6] = biological target: T4, GABA-A receptor; alpha-5/beta-3/gamma-2 (Homo sapiens, UniProt P18507+P28472+P31644); experiment: Binding affinity to GABAA alpha-5-beta-3-gamma-2 receptor; assay type: protein-complex assay
T4 sequence (P18507 whole entry): T1 sequence (P18507 whole entry)
T4 sequence (P28472 whole entry): T1 sequence (P28472 whole entry)
T4 sequence (P31644 whole entry): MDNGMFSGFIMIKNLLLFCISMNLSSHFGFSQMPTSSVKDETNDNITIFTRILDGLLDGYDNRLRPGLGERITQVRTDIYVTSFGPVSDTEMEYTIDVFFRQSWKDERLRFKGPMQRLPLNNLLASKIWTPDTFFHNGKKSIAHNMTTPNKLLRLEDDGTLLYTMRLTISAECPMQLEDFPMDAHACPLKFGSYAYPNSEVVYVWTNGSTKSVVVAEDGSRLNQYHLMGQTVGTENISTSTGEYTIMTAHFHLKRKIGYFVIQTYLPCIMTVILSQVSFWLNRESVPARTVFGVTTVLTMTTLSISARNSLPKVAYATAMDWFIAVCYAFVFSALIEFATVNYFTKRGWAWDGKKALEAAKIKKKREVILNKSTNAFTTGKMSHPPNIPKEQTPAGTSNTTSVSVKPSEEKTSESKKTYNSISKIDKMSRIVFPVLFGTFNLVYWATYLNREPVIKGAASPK

[7] = biological target: T5, GABA A receptor alpha-4/beta-3/gamma-2 (Homo sapiens, UniProt P18507+P28472+P48169); experiment: Binding affinity to GABAA alpha-4-beta-3-gamma-2 receptor; assay type: protein-complex assay
[8] = biological target: T6, Gamma-aminobutyric acid receptor subunit alpha-3 (Homo sapiens, UniProt P18507+P28472+P34903); experiment: Binding affinity to GABAA alpha-3-beta-3-gamma-2 receptor
T6 sequence (P34903 whole entry): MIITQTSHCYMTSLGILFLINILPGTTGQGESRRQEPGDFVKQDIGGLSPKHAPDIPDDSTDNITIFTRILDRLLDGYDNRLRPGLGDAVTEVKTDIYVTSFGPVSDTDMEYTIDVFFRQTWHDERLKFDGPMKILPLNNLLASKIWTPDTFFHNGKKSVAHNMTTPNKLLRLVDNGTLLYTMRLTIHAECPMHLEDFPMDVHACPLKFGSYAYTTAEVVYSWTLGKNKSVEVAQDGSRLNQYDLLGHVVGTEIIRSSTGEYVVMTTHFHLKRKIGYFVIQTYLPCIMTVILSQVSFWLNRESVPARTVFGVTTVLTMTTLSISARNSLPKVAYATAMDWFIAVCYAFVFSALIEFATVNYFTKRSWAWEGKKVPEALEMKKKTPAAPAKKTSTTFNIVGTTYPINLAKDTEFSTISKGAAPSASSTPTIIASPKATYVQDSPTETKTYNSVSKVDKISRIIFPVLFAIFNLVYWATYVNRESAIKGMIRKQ

[9] = biological target: T2, GABA-A receptor; alpha-2/beta-3/gamma-2; experiment: Activity at alpha-2-beta-3-gamma-2 GABAA receptor expressed in Xenopus oocytes assessed as inhibition in GABA-induced current by voltage clamp assay; assay type: cell-based, Oocyte
In short: (§1)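 cRNA for alpha and beta3 subunits (0.0065 ng/nL) plus gamma2 (0.032 ng/nL) injected into Xenopus oocytes, 50 nL each, recorded after ≥36 h. Two-electrode voltage clamp at -60 mV, room temperature, in Xenopus Ringer's pH 7.4. Drug (final 0.1% DMSO) preapplied 30 s, then coapplied with GABA at about EC20 until peak. Current normalized to response without drug.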

[10] = biological target: T1, GABA-A receptor; alpha-1/beta-3/gamma-2; experiment: Activity at GABAA alpha-1-beta-3-gamma-2 receptor expressed in Xenopus oocytes assessed as inhibition of GABA-induced current by voltage clamp assay; assay type: cell-based, Oocyte; in short: as §1
[11] = biological target: T4, GABA-A receptor; alpha-5/beta-3/gamma-2; experiment: Activity at alpha-5-beta-3-gamma-2 GABAA receptor expressed in Xenopus oocytes assessed as inhibition in GABA-induced current by voltage clamp assay; assay type: cell-based, Oocyte
In short: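 cRNA-injected Xenopus oocytes (α5, β3 transcripts 0.0065 ng/nL, γ2 0.032 ng/nL; 50 nL), defolliculated after ≥36 h; two-electrode voltage clamp at −60 mV, room temperature, in Xenopus Ringer's pH 7.4. Ligand (1 µM; 0.1% DMSO final) preapplied 30 s, then coapplied with GABA at EC20 until peak; current change versus GABA alone.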

[12] = biological target: T3, GABA-A receptor; alpha-6/beta-3/gamma-2; experiment: Activity at alpha-6-beta-3-gamma-2 GABAA receptor expressed in Xenopus oocytes assessed as inhibition in GABA-induced current by voltage clamp assay; assay type: cell-based, Oocyte; in short: as §1
[13] = biological target: T5, GABA A receptor alpha-4/beta-3/gamma-2; experiment: Activity at alpha-4-beta-3-gamma-2 GABAA receptor expressed in Xenopus oocytes assessed as inhibition in GABA-induced current by voltage clamp assay; assay type: cell-based, Oocyte; in short: as §1

T3 sequence (Q16445 whole entry, one chain of several): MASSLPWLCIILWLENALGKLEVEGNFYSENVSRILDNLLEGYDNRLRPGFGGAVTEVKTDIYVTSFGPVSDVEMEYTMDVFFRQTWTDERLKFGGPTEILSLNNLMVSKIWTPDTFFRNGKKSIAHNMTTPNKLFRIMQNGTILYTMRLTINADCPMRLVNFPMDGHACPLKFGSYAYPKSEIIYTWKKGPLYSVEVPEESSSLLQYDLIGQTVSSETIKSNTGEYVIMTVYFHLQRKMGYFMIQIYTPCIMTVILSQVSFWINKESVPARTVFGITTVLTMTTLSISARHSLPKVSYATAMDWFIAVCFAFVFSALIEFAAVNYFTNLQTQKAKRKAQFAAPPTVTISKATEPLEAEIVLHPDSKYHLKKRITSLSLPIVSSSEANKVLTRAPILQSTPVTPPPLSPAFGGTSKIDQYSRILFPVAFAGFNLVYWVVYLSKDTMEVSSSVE
T5 sequence (P48169 whole entry, one chain of several): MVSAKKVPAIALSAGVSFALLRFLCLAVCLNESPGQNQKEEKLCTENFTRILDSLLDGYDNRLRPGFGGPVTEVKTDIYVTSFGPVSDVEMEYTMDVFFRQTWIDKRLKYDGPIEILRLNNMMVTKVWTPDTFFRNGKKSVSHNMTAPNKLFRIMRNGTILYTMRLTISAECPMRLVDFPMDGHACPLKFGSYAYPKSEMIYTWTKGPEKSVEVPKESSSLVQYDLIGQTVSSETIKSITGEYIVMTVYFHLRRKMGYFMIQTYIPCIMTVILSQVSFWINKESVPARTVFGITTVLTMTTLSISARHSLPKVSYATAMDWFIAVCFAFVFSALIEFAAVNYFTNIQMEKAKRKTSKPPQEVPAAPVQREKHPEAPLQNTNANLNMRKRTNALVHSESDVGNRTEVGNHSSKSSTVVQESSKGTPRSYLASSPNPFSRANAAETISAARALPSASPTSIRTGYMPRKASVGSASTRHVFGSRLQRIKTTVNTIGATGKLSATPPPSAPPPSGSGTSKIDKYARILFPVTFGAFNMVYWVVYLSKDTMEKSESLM

C#Cc1ccc2c(c1)C(c1ccccc1)=N[C@H](C)c1c(C(=O)OCC)ncn1-2
Activity [1]: Active | Activity [2]: 1026

CN1CC2C(C(=O)OC(C)(C)C)=NCN2c2ccc(C#C[Si](C)(C)C)cc2C1=O (stereo not drawn)
Ki [3]: 197 nM | Ki [4]: 143 nM | Ki [5]: 58.6 nM | Ki [6]: 2.61 nM | Ki [7]: 2.61 nM | Ki [8]: 255 nM

C#Cc1ccc2c(c1)C(=O)N(C)Cc1c(C(=O)OC(C)(C)C)ncn1-2
EC50 [9]: 95.5 µM | EC50 [10]: 74.4 µM | EC50 [11]: 9.8 µM | EC50 [12]: 51.7 µM | EC50 [13]: 324 µM
